Among the data in ChEMBL document CHEMBL5696442, “Discovery of type II inhibitors of TGFβ-activated kinase 1 (TAK1) and mitogen-activated protein kinase kinase kinase kinase 2 (MAP4K2)” (J Med Chem, 2015) are inhibition values, retold here.

Experiment [1] deals with Mitogen-activated protein kinase 14 (Homo sapiens, UniProt Q16539). As to the kind of experiment: Inhibition of p38 alpha in human Huh-7 cell lysate at 1 uM by KiNativ Profiling analysis relative to control. The class given is subcellular.
Chain of Mitogen-activated protein kinase 14 (Q16539 whole entry): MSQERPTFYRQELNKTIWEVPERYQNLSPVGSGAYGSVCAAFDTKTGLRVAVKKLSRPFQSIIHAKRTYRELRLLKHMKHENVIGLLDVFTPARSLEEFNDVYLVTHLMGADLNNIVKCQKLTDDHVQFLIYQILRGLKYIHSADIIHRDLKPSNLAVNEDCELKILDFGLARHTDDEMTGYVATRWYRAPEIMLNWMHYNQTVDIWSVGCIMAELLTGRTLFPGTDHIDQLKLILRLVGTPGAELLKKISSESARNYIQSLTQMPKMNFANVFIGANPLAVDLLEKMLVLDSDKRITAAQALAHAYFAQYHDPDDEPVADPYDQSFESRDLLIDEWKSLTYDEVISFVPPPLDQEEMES
In experiment [2] the target is Mitogen-activated protein kinase kinase kinase 20 (Homo sapiens, UniProt Q9NYL2). Briefly: Inhibition of ZAK Lys1 labeling site in human Huh-7 cell lysate at 1 uM by KiNativ Profiling analysis relative to control. The class given is subcellular.
Chain of Mitogen-activated protein kinase kinase kinase 20 (Q9NYL2 2-800 limits assumed): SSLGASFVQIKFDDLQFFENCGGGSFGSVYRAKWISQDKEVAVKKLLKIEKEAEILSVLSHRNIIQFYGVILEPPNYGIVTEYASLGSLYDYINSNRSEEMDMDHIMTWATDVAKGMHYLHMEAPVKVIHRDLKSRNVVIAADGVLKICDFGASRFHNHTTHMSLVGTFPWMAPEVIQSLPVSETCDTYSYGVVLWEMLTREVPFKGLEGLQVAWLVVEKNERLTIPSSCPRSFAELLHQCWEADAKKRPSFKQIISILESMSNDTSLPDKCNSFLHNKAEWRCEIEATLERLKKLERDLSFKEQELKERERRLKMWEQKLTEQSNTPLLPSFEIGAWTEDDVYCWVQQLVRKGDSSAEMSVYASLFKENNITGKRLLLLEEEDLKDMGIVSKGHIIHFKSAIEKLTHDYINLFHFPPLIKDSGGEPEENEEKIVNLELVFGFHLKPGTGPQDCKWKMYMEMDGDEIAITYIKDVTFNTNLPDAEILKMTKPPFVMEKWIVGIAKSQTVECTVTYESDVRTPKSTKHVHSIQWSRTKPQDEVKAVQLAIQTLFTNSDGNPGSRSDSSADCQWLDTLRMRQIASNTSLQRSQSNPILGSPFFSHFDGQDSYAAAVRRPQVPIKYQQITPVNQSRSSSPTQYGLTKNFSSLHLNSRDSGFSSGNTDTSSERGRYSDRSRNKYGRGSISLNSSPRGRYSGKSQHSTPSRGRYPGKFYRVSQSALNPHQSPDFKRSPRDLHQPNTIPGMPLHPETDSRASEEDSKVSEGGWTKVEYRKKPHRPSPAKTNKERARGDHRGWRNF
Experiment [3] in a line: Inhibition of IL-1 induced p38 MAPK phosphorylation level in wild type mouse MEF cells at 500 nM incubated for 1 hr followed by IL-1 stimulation by Western blot analysis relative to control. The class given is functional. For orientation: Immunoblotting shows a protein as a band on a membrane.
Experiment [4] deals with Cyclin-dependent kinase 17 (Homo sapiens) (UniProt Q00537). Briefly: Inhibition of PCTAIRE2 Lys2 labeling site in human A-375 cells at 5 uM by KiNativ Profiling analysis relative to control. The class given is cell-based.
Chain of Cyclin-dependent kinase 17 (Homo sapiens) (Q00537 whole entry, looked up): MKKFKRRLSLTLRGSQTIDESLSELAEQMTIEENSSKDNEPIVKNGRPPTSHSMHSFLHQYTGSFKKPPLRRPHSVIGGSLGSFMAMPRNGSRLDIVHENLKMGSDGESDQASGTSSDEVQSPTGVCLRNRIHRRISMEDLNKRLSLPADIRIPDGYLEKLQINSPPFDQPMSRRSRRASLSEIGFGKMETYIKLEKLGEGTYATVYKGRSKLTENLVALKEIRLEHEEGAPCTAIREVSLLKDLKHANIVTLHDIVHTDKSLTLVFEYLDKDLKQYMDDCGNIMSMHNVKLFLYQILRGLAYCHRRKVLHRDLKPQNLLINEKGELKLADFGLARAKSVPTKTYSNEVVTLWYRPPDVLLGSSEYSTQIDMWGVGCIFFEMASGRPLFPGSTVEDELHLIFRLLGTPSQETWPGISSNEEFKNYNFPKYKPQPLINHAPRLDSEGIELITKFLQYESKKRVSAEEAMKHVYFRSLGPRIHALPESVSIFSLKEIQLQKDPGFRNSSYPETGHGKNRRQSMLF
The target in experiment [5] is T1, Mitogen-activated protein kinase kinase kinase 3 (Homo sapiens) (UniProt Q99759).
T1 sequence (whole entry): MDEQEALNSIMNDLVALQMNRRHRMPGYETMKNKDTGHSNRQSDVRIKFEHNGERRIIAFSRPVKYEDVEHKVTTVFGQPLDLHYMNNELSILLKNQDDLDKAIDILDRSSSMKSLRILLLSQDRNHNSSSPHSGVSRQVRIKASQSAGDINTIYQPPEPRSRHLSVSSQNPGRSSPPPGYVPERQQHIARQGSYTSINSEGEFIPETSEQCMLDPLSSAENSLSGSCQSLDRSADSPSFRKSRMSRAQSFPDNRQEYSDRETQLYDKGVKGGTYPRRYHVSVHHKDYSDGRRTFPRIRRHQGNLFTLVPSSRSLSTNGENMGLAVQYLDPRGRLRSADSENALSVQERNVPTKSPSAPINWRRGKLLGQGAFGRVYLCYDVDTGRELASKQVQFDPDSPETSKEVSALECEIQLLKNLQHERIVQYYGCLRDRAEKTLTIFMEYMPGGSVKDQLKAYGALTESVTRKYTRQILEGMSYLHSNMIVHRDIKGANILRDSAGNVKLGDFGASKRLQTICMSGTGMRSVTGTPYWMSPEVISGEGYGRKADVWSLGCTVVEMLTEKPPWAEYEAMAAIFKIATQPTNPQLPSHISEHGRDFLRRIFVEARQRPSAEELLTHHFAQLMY
Briefly: Inhibition of MAP3K3 Lys1 labeling site in human A-375 cells at 5 uM by KiNativ Profiling analysis relative to control. Type of experiment: cell-based.

Experiment [6] concerns the target Serine/threonine-protein kinase Nek6 (Homo sapiens) (UniProt Q9HC98). Briefly: Inhibition of NEK6 Lys2 labeling site in human A-375 cells at 5 uM by KiNativ Profiling analysis relative to control. The class given is cell-based.
For experiment [7], the target named is T2, Acylglycerol kinase, mitochondrial (Homo sapiens) (UniProt Q53H12).
T2 sequence (whole entry): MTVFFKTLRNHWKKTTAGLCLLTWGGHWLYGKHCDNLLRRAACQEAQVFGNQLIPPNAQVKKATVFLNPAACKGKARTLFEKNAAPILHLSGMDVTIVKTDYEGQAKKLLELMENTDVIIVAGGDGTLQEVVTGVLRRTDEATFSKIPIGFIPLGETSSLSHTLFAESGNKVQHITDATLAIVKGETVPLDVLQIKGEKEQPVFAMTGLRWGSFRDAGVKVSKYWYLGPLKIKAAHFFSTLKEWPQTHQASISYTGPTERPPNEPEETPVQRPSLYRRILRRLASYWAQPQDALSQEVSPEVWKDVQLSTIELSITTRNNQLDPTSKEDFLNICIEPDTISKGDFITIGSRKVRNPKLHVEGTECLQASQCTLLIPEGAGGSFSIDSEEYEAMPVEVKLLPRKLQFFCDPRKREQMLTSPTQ
Briefly: Inhibition of AGK ATP labeling site in human A-375 cells at 0.5 uM by KiNativ Profiling analysis relative to control. The class given is cell-based. The method, boiled down: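 Live A375 melanoma cells were treated with compound at 5 or 0.5 μM, then lysed. The lysates were labeled with a lysine-reactive ATP or ADP-biotin probe. Kinase protection from probe labeling was measured by KiNativ.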

In experiment [8] the target is T3, Inhibitor of nuclear factor kappa-B kinase subunit alpha (Homo sapiens) (UniProt O15111).
T3 sequence (whole entry): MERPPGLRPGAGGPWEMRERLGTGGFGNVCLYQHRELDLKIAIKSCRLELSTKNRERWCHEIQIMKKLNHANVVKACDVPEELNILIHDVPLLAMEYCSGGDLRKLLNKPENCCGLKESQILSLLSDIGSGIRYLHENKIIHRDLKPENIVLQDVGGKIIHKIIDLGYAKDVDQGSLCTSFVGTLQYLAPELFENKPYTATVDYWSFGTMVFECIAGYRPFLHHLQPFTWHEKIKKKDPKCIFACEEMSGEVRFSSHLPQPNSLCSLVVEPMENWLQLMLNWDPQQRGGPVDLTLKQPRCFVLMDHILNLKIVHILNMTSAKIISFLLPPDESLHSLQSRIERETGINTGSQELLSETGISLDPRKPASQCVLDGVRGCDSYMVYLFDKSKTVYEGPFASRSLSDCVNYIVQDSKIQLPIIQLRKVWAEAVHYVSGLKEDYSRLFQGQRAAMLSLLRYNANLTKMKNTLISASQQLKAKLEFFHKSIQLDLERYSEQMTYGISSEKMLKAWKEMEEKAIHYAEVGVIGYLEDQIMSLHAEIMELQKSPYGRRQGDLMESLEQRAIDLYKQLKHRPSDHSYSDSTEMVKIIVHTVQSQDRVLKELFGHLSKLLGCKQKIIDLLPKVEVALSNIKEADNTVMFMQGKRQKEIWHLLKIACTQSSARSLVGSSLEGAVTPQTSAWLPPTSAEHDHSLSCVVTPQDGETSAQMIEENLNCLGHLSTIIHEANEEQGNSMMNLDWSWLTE
As to the kind of experiment: Inhibition of IKKa Lys2 labeling site in human A-375 cells at 0.5 uM by KiNativ Profiling analysis relative to control. The class given is cell-based.

Experiment [9] has as its target Phosphatidylinositol 4-kinase beta (Homo sapiens) (UniProt Q9UBF8). As to the kind of experiment: Inhibition of PI4KB ATP labeling site harbouring VPHTQAVVLNSKDK in human A-375 cells at 0.5 uM by KiNativ Profiling analysis relative to control. The class given is cell-based.
Experiment [10] addresses Ribosomal protein S6 kinase alpha-1 (Homo sapiens) (UniProt Q15418). As to the kind of experiment: Inhibition of RSK1 domain2 Lys2 labeling site in human A-375 cells at 0.5 uM by KiNativ Profiling analysis relative to control. The class given is cell-based. In outline: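 Live A375 melanoma cells treated with compound at 5 or 0.5 μM, then lysed. Lysate kinases were labeled with a lysine-reactive ATP or ADP-biotin probe. Inhibition was read as protection of labeling sites from the probe.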

Experiment [11] addresses Serine/threonine-protein kinase MARK2 (Homo sapiens) (UniProt Q7KZI7). Briefly: Inhibition of MARK2 Lys2 labeling site harbouring DLKAENLLLDADMNIK in human A-375 cells at 0.05 uM by KiNativ Profiling analysis relative to control. The class given is cell-based.
Experiment [12] addresses Serine/threonine-protein kinase Nek7 (Homo sapiens) (UniProt Q8TDX7). As to the kind of experiment: Inhibition of NEK7 Lys2 labeling site in human A-375 cells at 0.05 uM by KiNativ Profiling analysis relative to control. The class given is cell-based.

Broadly, the inhibition is the drop in the measured response relative to a control, in per cent.

Chain of Serine/threonine-protein kinase Nek7 (Homo sapiens) (Q8TDX7 whole entry, looked up): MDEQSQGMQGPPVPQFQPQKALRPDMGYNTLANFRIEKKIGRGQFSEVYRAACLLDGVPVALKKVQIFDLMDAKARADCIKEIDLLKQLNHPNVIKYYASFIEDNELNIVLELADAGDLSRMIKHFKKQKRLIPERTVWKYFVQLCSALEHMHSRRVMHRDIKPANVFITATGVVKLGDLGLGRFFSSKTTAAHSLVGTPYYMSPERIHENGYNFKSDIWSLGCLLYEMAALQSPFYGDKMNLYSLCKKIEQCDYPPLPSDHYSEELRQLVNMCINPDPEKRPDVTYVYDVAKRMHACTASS
Chain of Ribosomal protein S6 kinase alpha-1 (Homo sapiens) (Q15418 whole entry, the tested form may be a part): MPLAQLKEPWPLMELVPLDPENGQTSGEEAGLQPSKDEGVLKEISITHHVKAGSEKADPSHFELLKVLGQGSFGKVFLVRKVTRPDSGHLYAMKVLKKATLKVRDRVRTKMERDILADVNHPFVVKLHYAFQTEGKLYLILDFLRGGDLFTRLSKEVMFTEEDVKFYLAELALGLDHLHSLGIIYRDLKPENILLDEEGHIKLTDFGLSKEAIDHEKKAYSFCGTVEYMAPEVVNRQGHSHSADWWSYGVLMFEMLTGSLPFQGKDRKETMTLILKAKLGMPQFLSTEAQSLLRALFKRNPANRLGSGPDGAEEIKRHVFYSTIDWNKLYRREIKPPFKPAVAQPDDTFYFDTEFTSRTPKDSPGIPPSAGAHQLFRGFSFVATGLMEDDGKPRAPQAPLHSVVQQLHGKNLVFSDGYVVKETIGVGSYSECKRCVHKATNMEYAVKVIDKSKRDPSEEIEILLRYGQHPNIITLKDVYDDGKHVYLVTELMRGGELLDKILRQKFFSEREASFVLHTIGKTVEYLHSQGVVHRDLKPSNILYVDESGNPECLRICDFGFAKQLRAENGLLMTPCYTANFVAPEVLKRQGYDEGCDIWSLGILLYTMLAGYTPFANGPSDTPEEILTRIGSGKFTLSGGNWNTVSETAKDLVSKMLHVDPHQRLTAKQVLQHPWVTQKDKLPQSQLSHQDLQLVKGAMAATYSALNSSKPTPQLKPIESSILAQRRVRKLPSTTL
Chain of Serine/threonine-protein kinase MARK2 (Homo sapiens) (Q7KZI7 whole entry): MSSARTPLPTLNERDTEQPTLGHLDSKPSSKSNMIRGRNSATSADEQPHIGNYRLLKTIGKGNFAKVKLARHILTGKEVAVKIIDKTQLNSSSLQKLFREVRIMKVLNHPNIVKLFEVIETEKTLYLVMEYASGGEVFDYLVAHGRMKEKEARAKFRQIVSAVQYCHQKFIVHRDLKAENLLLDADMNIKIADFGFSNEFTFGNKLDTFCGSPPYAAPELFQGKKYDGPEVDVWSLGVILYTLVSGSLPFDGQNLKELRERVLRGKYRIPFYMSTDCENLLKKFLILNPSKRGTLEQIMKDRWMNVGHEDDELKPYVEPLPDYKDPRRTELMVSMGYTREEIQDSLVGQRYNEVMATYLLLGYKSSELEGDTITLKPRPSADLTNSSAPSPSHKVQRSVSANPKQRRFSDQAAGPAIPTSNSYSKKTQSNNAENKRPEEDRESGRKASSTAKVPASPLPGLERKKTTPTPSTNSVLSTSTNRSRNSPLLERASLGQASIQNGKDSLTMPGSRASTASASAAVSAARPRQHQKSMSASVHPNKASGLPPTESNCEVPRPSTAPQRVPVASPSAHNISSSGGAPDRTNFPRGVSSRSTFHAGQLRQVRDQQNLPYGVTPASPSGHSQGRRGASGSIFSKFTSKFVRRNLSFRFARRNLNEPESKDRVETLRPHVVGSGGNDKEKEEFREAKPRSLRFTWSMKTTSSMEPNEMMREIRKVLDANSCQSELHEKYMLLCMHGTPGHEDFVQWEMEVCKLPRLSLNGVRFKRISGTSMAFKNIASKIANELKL
Chain of Serine/threonine-protein kinase Nek6 (Homo sapiens) (Q9HC98 whole entry): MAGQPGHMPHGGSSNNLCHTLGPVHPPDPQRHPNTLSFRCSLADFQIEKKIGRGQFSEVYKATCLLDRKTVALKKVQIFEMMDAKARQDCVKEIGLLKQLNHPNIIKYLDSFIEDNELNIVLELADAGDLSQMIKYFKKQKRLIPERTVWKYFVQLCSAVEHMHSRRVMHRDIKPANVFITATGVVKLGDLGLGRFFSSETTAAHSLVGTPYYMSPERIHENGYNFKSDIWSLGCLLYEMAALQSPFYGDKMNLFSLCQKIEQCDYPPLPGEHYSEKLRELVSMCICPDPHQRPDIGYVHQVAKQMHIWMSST
Chain of Phosphatidylinositol 4-kinase beta (Homo sapiens) (Q9UBF8 2-816 limits assumed): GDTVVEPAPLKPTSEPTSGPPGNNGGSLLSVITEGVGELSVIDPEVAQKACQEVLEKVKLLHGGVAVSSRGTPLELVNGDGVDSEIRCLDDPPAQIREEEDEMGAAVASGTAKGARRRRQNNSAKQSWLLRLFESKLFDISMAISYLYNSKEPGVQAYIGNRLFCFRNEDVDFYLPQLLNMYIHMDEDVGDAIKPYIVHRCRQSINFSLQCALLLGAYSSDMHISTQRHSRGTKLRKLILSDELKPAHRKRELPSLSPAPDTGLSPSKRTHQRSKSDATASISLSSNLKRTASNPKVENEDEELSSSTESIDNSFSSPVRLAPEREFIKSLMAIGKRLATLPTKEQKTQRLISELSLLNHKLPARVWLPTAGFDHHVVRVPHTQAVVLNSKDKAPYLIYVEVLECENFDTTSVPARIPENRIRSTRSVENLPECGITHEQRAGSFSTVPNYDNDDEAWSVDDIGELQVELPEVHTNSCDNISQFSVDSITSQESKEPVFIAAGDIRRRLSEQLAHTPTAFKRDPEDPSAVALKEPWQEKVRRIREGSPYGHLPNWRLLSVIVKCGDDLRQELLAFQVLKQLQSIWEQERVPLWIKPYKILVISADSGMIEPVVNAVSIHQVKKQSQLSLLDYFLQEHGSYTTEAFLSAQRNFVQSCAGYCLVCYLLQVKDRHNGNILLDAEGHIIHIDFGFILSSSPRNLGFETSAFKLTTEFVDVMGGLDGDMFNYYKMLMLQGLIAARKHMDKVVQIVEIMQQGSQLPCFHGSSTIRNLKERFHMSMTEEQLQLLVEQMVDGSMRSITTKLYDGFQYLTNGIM

On to `CNc1cc(Oc2cc(C(=O)Nc3cc(N4CCN(C)CC4)cc(C(F)(F)F)c3)ccc2C)ncn1`, for which the inhibition worked out at 27.1% in experiment [1] and 31.8% in experiment [2]. In experiment [3], the inhibition at 0.5 µM stood at 50%.

`CCN1CCN(Cc2ccc(NC(=O)c3ccc(C)c(/C=C/c4cnc5[nH]ccc5c4OC)c3)cc2C(F)(F)F)CC1`: the inhibition in [4] was 27.8%; in experiment [5] it was 80.4%; in experiment [6], 3.1%; in [7] it was 7%; in experiment [8] it was 13.3%; in experiment [9] it was -4.3%. Moreover, the results for the inhibition in experiment [10], in experiment [11] and in experiment [12] were 1.6%, 11.6% and 5.8%, respectively.

Turning to `CNc1cc(Oc2cc(C(=O)Nc3cc(-n4cnc(C)c4)cc(C(F)(F)F)c3)ccc2C)ncn1`, the inhibition in experiment [1] came out at 13.4%; in experiment [2], 43.6%. For the same molecule, the inhibition at 0.5 µM in experiment [3] is 50%.

Consider `CCN1CCN(Cc2ccc(NC(=O)c3ccc(C)c(Oc4ccnc5[nH]ccc45)c3)cc2C(F)(F)F)CC1`, for which the inhibition in experiment [4] was 87%; in experiment [5], 77.1%; in experiment [6], 6.4%; in experiment [7], -0.1%; in experiment [8] it was 33.4%; in [9] it was 6.9%. The figures for the inhibition in experiment [10], in experiment [11] and in [12] were 3%, 19.5% and 10.6%, respectively.
